In one assay the test system is A549. Briefly: Antiproliferative activity against human A549 cells at 10 uM after 72 hrs by MTS assay. The class given is functional. (Formazan colour is commonly taken as a measure of viable cells.)
A short description of assay [1]: Antiproliferative activity against human PM8910 cells at 10 uM after 72 hrs by MTS assay. The assay is classed as functional.
The nature of assay [2]: Antiproliferative activity against human SKBR3 cells at 10 uM after 72 hrs by MTS assay. The assay is classed as functional, SK-BR-3. The method in brief:
(§1)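 Single-concentration screen. Cells at 4 × 10^4 cells/ml, seeded and incubated overnight, then given 10 µM compound in DMSO for 72 h (37 °C, 5% CO2), with DMSO-only controls. MTS added for 4 h and A490 read. Percent inhibition = (1 − OD490 treated/OD490 control) × 100, from triplicate experiments.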

Another assay relates to NCI-H1975. Description: Antiproliferative activity against human NCI-H1975 cells at 10 uM after 72 hrs by MTS assay. The assay is classed as functional. Summed up:
as §1

Assay [3] in a line: Antiproliferative activity against human H460 cells at 10 uM after 72 hrs by MTS assay. The class given is functional, NCI-H460.
Assay [4] in a line: Antiproliferative activity against human HCC827 cells at 10 uM after 72 hrs by MTS assay. The class given is functional.
The nature of assay [5]: Antiproliferative activity against human Bel7402 cells at 10 uM after 72 hrs by MTS assay. The assay is classed as functional, Bel-7402.
A short description of assay [6]: Antiproliferative activity against human SGC7901 cells at 10 uM after 72 hrs by MTS assay. The assay is classed as functional, SGC-7901.
The test system of a further assay is U-251. Briefly: Antiproliferative activity against human U251 cells at 10 uM after 72 hrs by MTS assay. The assay is classed as functional. The method in brief: as §1

Regarding `O=C1Nc2ccc(Cl)cc2/C1=N/NC(=O)c1ccc(N2CCOCC2)c([N+](=O)[O-])c1`, the Activity was found to be 7.93% in the assay on A549; 8.98% in [1]; 11.88% in assay [2]; 17.93% in the assay with NCI-H1975; 7.06% in assay [3]; 3.85% in [4]. Also, the Activity in assay [5] is 0.27%; in [6] it was 0.54%; in the assay on U-251, -8.37%.

As for `O=CN1CCN(c2ccc(/C=C3\C(=O)Nc4ccccc43)cc2)CC1`, the Activity was 25.54% in the assay with A549; 27.47% in assay [1]; 7.42% in assay [2]; 27.15% in the assay with NCI-H1975; 32.06% in assay [3]; 26.61% in [4]. For the same molecule, the results for the Activity (in assay [5]; in assay [6]; with U-251) were 25.97%, 16.5% and 2.24%, respectively.

Turning to `O=C1Nc2ncccc2/C1=C/c1ncc[nH]1`, the Activity in the assay with A549 is recorded as 6.76%; in [1] it was 0.71%; in [2], -0.35%; in the assay on NCI-H1975, 22.81%; in [3], 13.74%; in assay [4], -5.39%. Besides, the Activity in assay [5] is recorded as 3.18%; in [6], 12.69%; in the assay on U-251, -2.99%.

As for `COc1cc(OC)c(/C=C2\C(=O)Nc3ncccc32)c(OC)c1`, the Activity in the assay on A549 is reported as 39.96%; in [1], 41.21%; in [2] it was 2.1%; in the assay on NCI-H1975, 66.49%; in assay [3], 53.98%; in [4] it was 17.03%. For the same molecule, the figures for the Activity (in assay [5]; in assay [6]; in the assay with U-251) were 40.41%, 35.63% and 7.46%, respectively.

With `CCn1c2ccccc2c2cc(/N=C3/C(=O)Nc4ccc(Cl)cc43)ccc21`, the Activity in the assay with A549 is listed as 26.46%; in [1] it was 24.55%; in [2], 20.02%; with NCI-H1975, 59.78%; in [3], 30.28%; in assay [4], 37.81%. Also, the Activity turned out to be 16.52% in assay [5], 15.22% in assay [6] and 8.03% in the assay with U-251.

For `O=C1Nc2ncccc2/C1=C/c1c[nH]c2ccc(Br)cc12`, the Activity in the assay with A549 came to 29.66%; in [1], 40.59%; in assay [2], 27.26%; in the assay with NCI-H1975, 71.46%; in assay [3], 39.48%; in assay [4] it was 39.64%. Besides, the Activity was 42.22% in assay [5], 32.51% in assay [6] and 5.06% in the assay on U-251.

As for `O=C1Nc2ccc(Cl)cc2/C1=C/c1c[nH]c2ncccc12`, the Activity came out at 34.13% in the assay on A549; 29.28% in assay [1]; 10.07% in [2]; 48.72% with NCI-H1975; 48.99% in [3]; 25.9% in assay [4]. For the same molecule, the results for the Activity (in assay [5]; in [6]; in the assay on U-251) were 34.51%, 31.4% and 5.49%, respectively.

In the case of `Nc1nc(N2CCOCC2)ccc1/N=C1\C(=O)Nc2ccc(Cl)cc21`, the Activity amounted to 34.07% in the assay on A549; 26.03% in [1]; 17.97% in [2]; 56.34% with NCI-H1975; 37.48% in assay [3]; 33.66% in [4]. In addition, the Activity in assay [5] is recorded as 18.8%; in assay [6] it was 18.63%; in the assay with U-251, -0.07%.

Turning to `O=C1Nc2ncccc2/C1=C/c1ccccc1C(F)(F)F`, the Activity in the assay with A549 is listed as 11.09%; in assay [1], 29.66%; in [2], 5.96%; with NCI-H1975 it was 31.12%; in assay [3], 16.53%; in assay [4], 1.3%. Further, the figures for the Activity (in assay [5]; in assay [6]; in the assay on U-251) were 7.05%, 13.97% and -5.87%, respectively.

Take `O=C1Nc2ccc(Cl)cc2/C1=N/c1ccc2nc(S)[nH]c2c1`: the Activity with A549 is given as 11.87%; in [1] it was 10.36%; in assay [2] it was 8.27%; in the assay on NCI-H1975, 26.56%; in assay [3] it was 5.31%; in assay [4], 19.19%. The results for the Activity (in assay [5]; in assay [6]; with U-251) were 10.23%, 4.79% and -4.89%, respectively.

On to `O=C1Nc2ccc(Cl)cc2/C1=N/NC(=O)c1ccco1`, for which the Activity in the assay with A549 amounted to 11.52%; in [1] it was 15.69%; in assay [2], 23.68%; with NCI-H1975, 27.45%; in assay [3], 17.15%; in assay [4], 7.22%. The Activity in assay [5] is 12.57%; in assay [6], 10.02%; in the assay with U-251, 12.52%.

Regarding `Cc1cc2cc(/N=C3\C(=O)Nc4ccc(Cl)cc43)ccc2[nH]1`, the Activity is listed as 7.35% with A549; 12.97% in [1]; 9.84% in assay [2]; 26.35% in the assay with NCI-H1975; 8.51% in assay [3]; 23.12% in [4]. Also, the Activity in [5] came out at 6.73%; in assay [6], 7.05%; with U-251, 7.94%.

As to `O=C1Nc2ccccc2/C1=C/c1ccc(N2CCN(C(=O)c3ccccc3)CC2)cc1`, the Activity is 23.47% with A549; 40.43% in assay [1]; 27.26% in assay [2]; 42.39% in the assay with NCI-H1975; 35.67% in [3]; 53.47% in assay [4]. Also, the results for the Activity (in assay [5]; in [6]; with U-251) were 30.87%, 23.7% and 11.33%, respectively.

With `C=CC(=O)N1CCN(c2ccc(/C=C3\C(=O)Nc4ncccc43)cc2)CC1`, the Activity in the assay on A549 is 25.1%; in assay [1], 19.94%; in assay [2] it was 13.65%; in the assay with NCI-H1975, 35.6%; in assay [3], 7.69%; in [4], 22.4%. Further, the figures for the Activity (in assay [5]; in [6]; with U-251) were 12.29%, 6.35% and 12.58%, respectively.

Turning to `O=C1Nc2ccc(Cl)cc2/C1=N/c1ccc2ncccc2c1`, the Activity amounted to 33.82% in the assay with A549; 17.04% in assay [1]; 24.97% in assay [2]; 48.22% in the assay with NCI-H1975; 24.3% in [3]; 36.53% in [4]. In addition, the Activity in assay [5] is on record as 0.92%; in assay [6] it was 11.48%; with U-251, -1.16%.

For the molecule `O=C1Nc2ncccc2/C1=C/c1c[nH]c2ccccc12`, the Activity with A549 was found to be 5.4%; in assay [1] it was 3.22%; in assay [2], 2.64%; in the assay on NCI-H1975 it was 13.11%; in [3], 7.2%; in assay [4], 7.27%. Also, the results for the Activity (in [5]; in [6]; with U-251) were 18.98%, 24.68% and 0.83%, respectively.

The record behind these values is ChEMBL document CHEMBL3352626, “Synthesis and biological evaluation of novel oxindole-based RTK inhibitors as anti-cancer agents” (Bioorg Med Chem, 2014).
